# Assay results reported in ChEMBL document CHEMBL1126734, “Synthesis of phosphocholine and quaternary amine ether lipids and evaluation of in vitro antineoplastic activity” (1993).
# Tests used:
# HL-60 [1] = experiment: Standard thymidine incorporation assay (TdR) was carried out for 48 hr and involved a 24-h pulse of [3H]- thymidine (n=1) and ID50 value was evaluated; assay type: functional; conditions: Homo sapiens, read-out: ID50 (the source's name)
# Method in brief: (§1)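 HL-60 human promyelocytic leukemia cells in RPMI 1640 with 10% heat-inactivated FBS, 37 °C, 5% CO2. Log-phase cells seeded at 5 × 10^4/well with inhibitor dilutions from ethanol stocks (1 or 10 mg/mL). At 24 h, pulsed with 1.0 μCi [methyl-3H]thymidine (6.7 Ci/mmol) for a further 24 h. Harvested onto glass fiber filters and counted by liquid scintillation as % of control. Quadruplicate determinations. Values in μM.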
# HL-60 [2] = experiment: Standard thymidine incorporation assay (TdR) was carried out for 48 h and involved a 24-h pulse of [3H]- thymidine (n=6) and ID50 value was evaluated; assay type: functional; conditions: Homo sapiens, read-out: ID50 (the source's name); method in brief: as §1
# HL-60 [3] = experiment: Trypan blue exclusion assay (TB) was carried out for 48 hr and the in vitro ID50 value was evaluated in the HL-60 leukemic cell system (n=9); assay type: functional; conditions: Homo sapiens, HL-60, 48 h; read-out: ID50 (the source's name)
# Method in brief: (§2)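 HL-60 human promyelocytic leukemia cells were grown in suspension in RPMI 1640 with 10% heat-inactivated FBS, penicillin/streptomycin, 2 mM L-glutamine and 0.22% NaHCO3 at 37 °C under 5% CO2. Cells at 5 × 10^5/mL were exposed to various inhibitor concentrations diluted from ethanol stocks into medium for 48 h. Trypan blue in PBS was then added and viable cells were counted by hemocytometer. Triplicate determinations; values in μM.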
# HL-60 [4] = experiment: Standard thymidine incorporation assay (TdR) was carried out for 48 hr with an 8 hr pulse of [3H]- thymidine (TdR8) (n=7) and ID50 value was evaluated; assay type: functional; conditions: Homo sapiens, read-out: ID50 (the source's name)
# Method in brief: (§3)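 HL-60 leukemia suspension cultures grown in RPMI 1640/10% FBS at 37 °C, 5% CO2. Cells seeded at 5 × 10^4/well with inhibitors diluted from ethanol stocks. 48-h exposure, with 1.0 μCi [methyl-3H]thymidine (6.7 Ci/mmol) added for the last 8 h. Filter-harvested cells counted by liquid scintillation, uptake expressed as percent of control. Quadruplicate determinations. Results in μM.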
# HL-60 [5] = experiment: Trypan blue exclusion assay (TB) was carried out for 48 hr and the in vitro ID50 value was evaluated in the HL-60 leukemic cell system (n=1); assay type: functional, Homo sapiens; conditions: read-out: ID50 (the source's name); method in brief: as §2
# HL-60 [6] = experiment: Standard thymidine incorporation assay (TdR) was carried out for 48 hr with an 8 hr pulse of [3H]- thymidine (TdR8) (n=1) and ID50 value was evaluated; assay type: functional; conditions: Homo sapiens, read-out: ID50 (the source's name); method in brief: as §3
# HL-60 [7] = experiment: Standard thymidine incorporation assay (TdR) was carried out for 48 hr and involved a 24-h pulse of [3H]- thymidine (n=2) and ID50 value was evaluated; assay type: functional; conditions: Homo sapiens, read-out: ID50 (the source's name); method in brief: as §1
# HL-60 [8] = experiment: Standard thymidine incorporation assay (TdR) was carried out for 48 hr with an 8 hr pulse of [3H]- thymidine (TdR8) (n=4) and ID50 value was evaluated; assay type: functional; conditions: Homo sapiens, read-out: ID50 (the source's name); method in brief: as §3
# HL-60 [9] = experiment: Trypan blue exclusion assay (TB) was carried out for 48 h and the in vitro ID50 value was evaluated in the HL-60 leukemic cell system (n=3); assay type: functional; conditions: Homo sapiens, HL-60, 48 h; read-out: ID50 (the source's name); method in brief: as §2
# HL-60 [10] = experiment: Standard thymidine incorporation assay (TdR) was carried out for 48 hr with an 8 hr pulse of [3H]- thymidine (TdR8) (n=16) and ID50 value was evaluated; assay type: functional; conditions: Homo sapiens, read-out: ID50 (the source's name); method in brief: as §3
# HL-60 [11] = experiment: Standard thymidine incorporation assay (TdR) was carried out for 48 hr and involved a 24-h pulse of [3H]- thymidine (n=21) and ID50 value was evaluated; assay type: functional; conditions: Homo sapiens, read-out: ID50 (the source's name); method in brief: as §1
# HL-60 [12] = experiment: Trypan blue exclusion assay (TB) was carried out for 48 hr and the in vitro ID50 value was evaluated in the HL-60 leukemic cell system (n=33); assay type: functional; conditions: Homo sapiens, HL-60, 48 h; read-out: ID50 (the source's name); method in brief: as §2
# HL-60 [13] = experiment: Trypan blue exclusion assay (TB) was carried out for 48 hr and the in vitro ID50 value was evaluated in the HL-60 leukemic cell system (n=4); assay type: functional; conditions: Homo sapiens, HL-60, 48 h; read-out: ID50 (the source's name); method in brief: as §2
# HL-60 [14] = experiment: Standard thymidine incorporation assay (TdR) was carried out for 48 hr and involved a 24-h pulse of [3H]- thymidine (n=3) and ID50 value was evaluated; assay type: functional; conditions: Homo sapiens, read-out: ID50 (the source's name); method in brief: as §1
# HL-60 [15] = experiment: Standard thymidine incorporation assay (TdR) was carried out for 48 hr with an 8 hr pulse of [3H]- thymidine (TdR8) (n=5) and ID50 value was evaluated; assay type: functional; conditions: Homo sapiens, read-out: ID50 (the source's name); method in brief: as §3
# HL-60 [16] = experiment: Standard thymidine incorporation assay (TdR) was carried out for 48 hr and involved a 24-h pulse of [3H]- thymidine (n=5) and ID50 value was evaluated; assay type: functional; conditions: Homo sapiens, read-out: ID50 (the source's name); method in brief: as §1
# HL-60 [17] = experiment: Standard thymidine incorporation assay (TdR) was carried out for 48 hr with an 8 hr pulse of [3H]- thymidine (TdR8) (n=3) and ID50 value was evaluated; assay type: functional; conditions: Homo sapiens, read-out: ID50 (the source's name); method in brief: as §3
smiles,measurement,setting,value
CCCCCCCCCCCCCCCCSCC[N+](C)(C)CCO,IC50,HL-60 [1],3.95 µM
CCCCCCCCCCCCCCCCCCSCC(C[N+](C)(C)CCCO)OC (stereo not drawn),IC50,HL-60 [2],3.51 µM
same,IC50,HL-60 [3],2.93 µM
same,IC50,HL-60 [4],2.46 µM
CCCCCCCCCCCCCCCCSCC(COP(=O)(O)OCC[N+](CC)(CC)CC)OCC (stereo not drawn),IC50,"HL-60 [5]; Homo sapiens, HL-60, 48 h",3.31 µM
CCCCCCCCCCCCCCCCSCC(C[N+]1(C)CCCC1)OCC (stereo not drawn),IC50,HL-60 [6],1.9 µM
same,IC50,HL-60 [1],2.09 µM
CCCCCCCCCCCCCCCCCCCC(=O)NCC(COP(=O)([O-])OCC[N+](C)(C)C)OCC (stereo not drawn),IC50,HL-60 [7],3.39 µM
same,IC50,HL-60 [8],2.71 µM
same,IC50,HL-60 [9],3.17 µM
CCCCCCCCCCCCCCCCCCOCC(COP(=O)([O-])OCC[N+](C)(C)C)OC (stereo not drawn) [EDELFOSINE],IC50,HL-60 [10],2.41 µM
same,IC50,HL-60 [11],2.38 µM
same,IC50,HL-60 [12],2.48 µM
CCCCCCCCCCCCCCCCOCC(C[n+]1cccc(CO)c1)OC (stereo not drawn),IC50,HL-60 [7],1.68 µM
same,IC50,HL-60 [8],0.85 µM
same,IC50,HL-60 [13],1.07 µM
CCCCCCCCCCCCCCCCOCC(COP(=O)([O-])OCC[n+]1ccccc1)OCC (stereo not drawn),IC50,HL-60 [14],2.56 µM
same,IC50,"HL-60 [5]; Homo sapiens, HL-60, 48 h",2.64 µM
CCCCCCCCCCCCCCC(CSCC(COP(=O)([O-])OCC[N+](C)(C)C)OCC)OC (stereo not drawn),IC50,HL-60 [7],2.47 µM
same,IC50,HL-60 [9],3.39 µM
CCCCCCCCCCCCCCCCSCCOP(=O)([O-])OCC[N+](C)(C)C,IC50,HL-60 [1],5.16 µM
same,IC50,"HL-60 [5]; Homo sapiens, HL-60, 48 h",4.15 µM
CCCCCCCCCCCCCCCCCCOCC(COP(=O)([O-])OCC[N+](C)(C)Cc1ccccc1)OCC (stereo not drawn),IC50,"HL-60 [5]; Homo sapiens, HL-60, 48 h",3.65 µM
CCCCCCCCCCCCCCCCOCC(C[S+](C)CCO)OC (stereo not drawn),IC50,HL-60 [14],2.01 µM
same,IC50,HL-60 [15],2.03 µM
same,IC50,HL-60 [9],2.49 µM
CCCCCCCCCCCCCCCCSCC(COC)C[N+](C)(C)CCCO (stereo not drawn),IC50,HL-60 [1],3.46 µM
CCCCCCCCCCCCCCCCSCC(C[N+](C)(C)CCO)OC (stereo not drawn),IC50,HL-60 [16],4.34 µM
same,IC50,HL-60 [17],3.37 µM
same,IC50,HL-60 [13],3.86 µM
CCCCCCCCCCCCCCCCSCC(C[N+](C)(C)C)OCCCCC (stereo not drawn),IC50,HL-60 [6],5.02 µM
same,IC50,HL-60 [1],4.97 µM
same,IC50,"HL-60 [5]; Homo sapiens, HL-60, 48 h",6.14 µM
CCCCCCCCCCCCCCCCSCC(COP(=O)([O-])OCC[N+](C)(C)C)OCC (stereo in doubt; 5),IC50,HL-60 [5],6.75 µM
CCCCCCCCCCCCCCCCSCC(C[N+](C)(C)CCO)OCCCCCC (stereo not drawn),IC50,HL-60 [1],7.15 µM
CCCCCCCCCCCCCCCCCC(=O)NCCCOP(=O)([O-])OCC[n+]1ccccc1,IC50,HL-60 [14],4.33 µM
same,IC50,HL-60 [9],4.16 µM
CCCCCCCCCCCCCCCCOCC(COCCCC[N+](C)(C)CCCO)OC (stereo not drawn),IC50,HL-60 [7],1.98 µM
same,IC50,HL-60 [8],1.21 µM
same,IC50,HL-60 [9],1.83 µM
CCCCCCCCCCCCCCCCSCC(COP(=O)([O-])OCC[N+](C)(C)C)OCC (stereo in doubt; 2),IC50,HL-60 [14],2.19 µM
same,IC50,HL-60 [17],3.11 µM
same,IC50,HL-60 [5],2.25 µM
